We go through 2 compounds from ChEMBL document CHEMBL2424574, “Structure-activity relationships and pharmacophore model of a noncompetitive pyrazoline containing class of GluN2C/GluN2D selective antagonists” (J Med Chem, 2013).

Data set [1] is filed under the species Homo sapiens. As to the kind of experiment: Inhibition of GluN2D receptor L705F mutant (unknown origin).
Data set [2] has as its target T1, Ionotropic glutamate receptor NMDA 1/2D (Homo sapiens) (UniProt Q05586+O15399). Particulars: Oocyte, 1 uM.
The target of data set [3] is Glutamate receptor 2 (Homo sapiens) (UniProt P42262). As to the kind of experiment: Inhibition of GluA2 receptor (unknown origin) expressed in Xenopus laevis oocytes assessed as inhibition of glutamate-induced current at 3 uM by two-electrode voltage clamp method; values are per cent of control. Particulars: Oocyte. (Two-electrode voltage clamp is typically applied to oocytes expressing channels or transporters.)

For data set [4], the target named is Gamma-aminobutyric acid receptor subunit rho-1 (Homo sapiens) (UniProt P24046). As to the kind of experiment: Inhibition of human GABA C receptor subunit rho-1 receptor expressed in Xenopus laevis oocytes assessed as inhibition of GABA-induced current at 3 uM by two-electrode voltage clamp method; values are per cent of control. Conditions: Oocyte.
For data set [5], the species on record is Rattus norvegicus. The data set can be described thus: Selectivity ratio of IC50 for recombinant rat GluN2A receptor to IC50 for recombinant rat GluN2D receptor. Put shortly:
(§1)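 Rat GluN1 co-expressed with GluN2A, GluN2B or GluN2D in Xenopus oocytes. Two-electrode voltage clamp at −40 mV in 90 NaCl, 1 KCl, 0.5 BaCl2, 0.005 EDTA, 10 HEPES (mM), pH 7.4, 23 °C; final DMSO 0.1–0.05%. IC50s came from Hill fits to averaged composite concentration-response curves (5–24 oocytes, 2–4 frogs). Ratio is GluN2A or GluN2B IC50 over GluN2D IC50.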

Data set [6] deals with Plasma. The data set can be described thus: Metabolic stability in human plasma after 2 hrs. The format is ADME, cell-free. In outline: (§2)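 Stability followed in human, rat or mouse plasma over a 2-hour time course.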
Data set [7] has as its target T1, Ionotropic glutamate receptor NMDA 1/2D (Homo sapiens). Conditions: Oocyte, 1 uM. The source holds these as a separate data set.
Data set [8] has as its system Plasma. The data set can be described thus: Metabolic stability in mouse plasma after 2 hrs. The format is ADME, cell-free. In outline: as §2
Data set [9] concerns the target Glutamate NMDA receptor; GRIN1/GRIN2B (Homo sapiens) (UniProt Q05586+Q13224). The data set can be described thus: Inhibition of GluN1/GluN2B receptor (unknown origin) expressed in Xenopus laevis oocytes assessed as inhibition of glutamate/glycine-induced current at 3 uM by two-electrode voltage clamp method; values are per cent of control. Particulars: Oocyte.
Data set [10] addresses 5-hydroxytryptamine receptor 1E (Homo sapiens, UniProt P28566). As to the kind of experiment: Inhibition of 5HT1E receptor (unknown origin). In outline:
(§3)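 Radioligand panel screening was run through the NIMH Psychoactive Drug Screening Program with compounds at 5 µM.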

Data set [11] addresses T1, Ionotropic glutamate receptor NMDA 1/2D (Homo sapiens). Particulars: Oocyte, 1 uM. The source holds these as a separate data set.
The species named for data set [12] is Homo sapiens. As to the kind of experiment: Inhibition of GluN2D receptor A752V mutant (unknown origin).
In data set [13] the target is Neuronal acetylcholine receptor; alpha9/alpha10 (Homo sapiens) (UniProt Q9UGM1+Q9GZZ6). As to the kind of experiment: Inhibition of nicotinic acetylcholine receptor subunit alpha-9 alpha-10 (unknown origin) expressed in Xenopus laevis oocytes assessed as inhibition of acetylcholine-induced current at 3 uM by two-electrode voltage clamp method; values are per cent of control. Particulars: Oocyte.

The species entered for data set [14] is Rattus norvegicus. The data set can be described thus: Selectivity ratio of IC50 for recombinant rat GluN2B receptor to IC50 for recombinant rat GluN2D receptor. Put shortly: as §1
The target of data set [15] is Glutamate receptor 3 (Homo sapiens) (UniProt P42263). As to the kind of experiment: Inhibition of GluA3 receptor (unknown origin) expressed in Xenopus laevis oocytes assessed as inhibition of glutamate-induced current at 3 uM by two-electrode voltage clamp method; values are per cent of control. Particulars: Oocyte.
For data set [16], the species on record is Homo sapiens. The data set can be described thus: Inhibition of GluN2D receptor Q801Y mutant (unknown origin).
Data set [17] concerns the target Kappa-type opioid receptor (Homo sapiens, UniProt P41145). As to the kind of experiment: Inhibition of kappa-type opioid receptor (unknown origin). In outline: as §3
Data set [18] has as its target P2X purinoceptor 2 (Rattus norvegicus) (UniProt P49653). As to the kind of experiment: Inhibition of rat purinergic receptor P2X subunit-2 expressed in Xenopus laevis oocytes assessed as inhibition of ATP-induced current at 3 uM by two-electrode voltage clamp method; values are per cent of control. Particulars: Oocyte.
The target of data set [19] is T1, Ionotropic glutamate receptor NMDA 1/2D (Homo sapiens). As to the kind of experiment: Inhibition of GluN1/GluN2D receptor (unknown origin) expressed in Xenopus laevis oocytes assessed as inhibition of glutamate/glycine-induced current at 3 uM by two-electrode voltage clamp method; values are per cent of control. Conditions: Oocyte.
The test system of data set [20] is MDCK. The data set can be described thus: Permeability across apical to basolateral side in dog MDCK cells expressing MDR1 assessed as compound recovery at 5 uM after 120 mins by LC-MS/MS analysis. The format is ADME, cell-based, Canis lupus familiaris. Conditions: 2 h. In outline:
(§4)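 MDR1-MDCK monolayers grown to confluence on collagen-coated polycarbonate membranes. Assay buffer was HBSS with 10 mM HEPES and 15 mM glucose, pH 7.4, and the receiver side also held 1% BSA. Monolayers were dosed apically (A-to-B) or basolaterally (B-to-A) at 5 μM, 37 °C, 5% CO2. Donor and receiver were sampled at 120 min, in duplicate, by LC-MS/MS (ESI). Papp and percent recovery were calculated from receiver/donor concentrations.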

Data set [21] has as its system Liver microsomes. The data set can be described thus: Metabolic stability in human liver microsomes assessed as compound remaining at 1 uM after 60 mins by LC-MS/MS analysis. The format is ADME, Microsome. Conditions: 1 h. In outline:
(§5)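 Human liver microsomes 0.5 mg/mL in 100 mM potassium phosphate pH 7.4 with 5 mM MgCl2 and 1 μM test compound. Preincubated 3 min at 37 °C, then started with 1 mM NADPH, with a testosterone control in parallel. Sampled at 0, 10, 20, 30 and 60 min and quenched in cold acetonitrile/water with formic acid and internal standard. Percent remaining by LC-MS/MS (MRM) versus time 0. t1/2 = 0.693/k from the ln-remaining slope; CLint = k/protein concentration.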
(Liver microsomes are a subcellular fraction often used to study metabolism.)

For data set [22], the system named is MDCK. The data set can be described thus: Permeability across basolateral to apical side in dog MDCK cells expressing MDR1 assessed as compound recovery at 5 uM after 120 mins by LC-MS/MS analysis. The format is ADME, cell-based, Canis lupus familiaris. Particulars: 2 h. In outline: as §4
The subject of data set [23] is Liver microsomes. As to the kind of experiment: Metabolic stability in human liver microsomes assessed as compound remaining at 1 uM after 30 mins by LC-MS/MS analysis. The format is ADME, Microsome. Conditions: 0.5 h. Put shortly:
as §5

Data set [24] can be described thus: Aqueous solubility in DMSO buffer by nephelometric analysis. Conditions: oocyte recording buffer; in the assay text read “oocyte recording buffer” for “DMSO buffer”. The format is physicochemical. Put shortly: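 Solubility measured by nephelometry in oocyte recording buffer: 90 mM NaCl, 1 KCl, 0.5 BaCl2, 0.005 EDTA, 10 HEPES, pH 7.4.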
Data set [25] relates to MDCK. As to the kind of experiment: Apparent permeability across apical to basolateral side in dog MDCK cells expressing MDR1 at 5 uM after 120 mins by LC-MS/MS analysis. The format is ADME, cell-based, Canis lupus familiaris. Conditions: 2 h. In outline:
as §4

Data set [26] has as its system Liver microsomes. The data set can be described thus: Intrinsic clearance in human liver microsomes measured per mg of protein at 1 uM by LC-MS/MS analysis. The format is ADME, Microsome. In outline: as §5
For data set [27], the system named is Liver microsomes. As to the kind of experiment: Half life in human liver microsomes at 1 uM. The format is ADME, Microsome. Put shortly: as §5
Data set [28] deals with Histamine H2 receptor (Homo sapiens, UniProt P25021). As to the kind of experiment: Inhibition of histamine H2 receptor (unknown origin). Put shortly:
as §3

pKi: −log10 of the molar value. The source made the active and inactive calls. No cut-off for these calls is given here. Where only a bound is given, the exact number is not on record here.

P2X purinoceptor 2 (Rattus norvegicus), sequence (P49653 whole entry): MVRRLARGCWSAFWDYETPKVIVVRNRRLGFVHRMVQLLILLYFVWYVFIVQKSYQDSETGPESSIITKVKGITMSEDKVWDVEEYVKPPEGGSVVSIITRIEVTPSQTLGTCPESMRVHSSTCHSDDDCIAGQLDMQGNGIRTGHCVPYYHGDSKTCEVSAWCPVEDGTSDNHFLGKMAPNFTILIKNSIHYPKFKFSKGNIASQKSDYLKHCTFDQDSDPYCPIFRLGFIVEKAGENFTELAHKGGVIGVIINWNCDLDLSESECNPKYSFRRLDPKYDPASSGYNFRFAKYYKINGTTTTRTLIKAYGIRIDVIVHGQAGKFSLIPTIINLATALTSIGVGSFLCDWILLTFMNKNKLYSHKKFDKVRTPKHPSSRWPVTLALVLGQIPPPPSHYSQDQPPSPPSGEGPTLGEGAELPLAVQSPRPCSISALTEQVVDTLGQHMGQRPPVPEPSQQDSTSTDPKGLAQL
Glutamate receptor 3 (Homo sapiens), sequence (P42263 whole entry): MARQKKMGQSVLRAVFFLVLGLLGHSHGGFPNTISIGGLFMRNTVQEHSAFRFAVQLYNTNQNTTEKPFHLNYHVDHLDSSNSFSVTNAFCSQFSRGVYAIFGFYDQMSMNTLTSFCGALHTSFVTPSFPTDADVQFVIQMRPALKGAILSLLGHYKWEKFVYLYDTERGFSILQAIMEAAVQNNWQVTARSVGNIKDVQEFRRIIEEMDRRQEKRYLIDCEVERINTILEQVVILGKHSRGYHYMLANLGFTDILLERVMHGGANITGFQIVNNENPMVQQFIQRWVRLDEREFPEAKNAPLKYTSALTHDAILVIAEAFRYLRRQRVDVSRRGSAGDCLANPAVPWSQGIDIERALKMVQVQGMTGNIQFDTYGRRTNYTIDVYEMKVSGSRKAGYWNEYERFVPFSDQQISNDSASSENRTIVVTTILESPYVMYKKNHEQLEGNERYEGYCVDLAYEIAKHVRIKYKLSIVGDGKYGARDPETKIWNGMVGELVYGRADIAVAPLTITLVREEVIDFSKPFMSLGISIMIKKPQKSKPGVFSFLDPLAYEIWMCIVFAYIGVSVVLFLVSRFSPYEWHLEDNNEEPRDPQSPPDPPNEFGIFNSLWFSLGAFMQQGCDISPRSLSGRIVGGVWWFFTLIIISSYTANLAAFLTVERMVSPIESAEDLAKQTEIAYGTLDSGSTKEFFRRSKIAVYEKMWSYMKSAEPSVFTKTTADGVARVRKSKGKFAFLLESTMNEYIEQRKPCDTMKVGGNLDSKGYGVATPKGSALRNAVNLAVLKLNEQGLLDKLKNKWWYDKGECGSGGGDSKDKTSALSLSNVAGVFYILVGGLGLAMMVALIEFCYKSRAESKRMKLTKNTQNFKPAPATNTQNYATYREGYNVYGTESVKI
Glutamate receptor 2 (Homo sapiens), sequence (P42262 whole entry): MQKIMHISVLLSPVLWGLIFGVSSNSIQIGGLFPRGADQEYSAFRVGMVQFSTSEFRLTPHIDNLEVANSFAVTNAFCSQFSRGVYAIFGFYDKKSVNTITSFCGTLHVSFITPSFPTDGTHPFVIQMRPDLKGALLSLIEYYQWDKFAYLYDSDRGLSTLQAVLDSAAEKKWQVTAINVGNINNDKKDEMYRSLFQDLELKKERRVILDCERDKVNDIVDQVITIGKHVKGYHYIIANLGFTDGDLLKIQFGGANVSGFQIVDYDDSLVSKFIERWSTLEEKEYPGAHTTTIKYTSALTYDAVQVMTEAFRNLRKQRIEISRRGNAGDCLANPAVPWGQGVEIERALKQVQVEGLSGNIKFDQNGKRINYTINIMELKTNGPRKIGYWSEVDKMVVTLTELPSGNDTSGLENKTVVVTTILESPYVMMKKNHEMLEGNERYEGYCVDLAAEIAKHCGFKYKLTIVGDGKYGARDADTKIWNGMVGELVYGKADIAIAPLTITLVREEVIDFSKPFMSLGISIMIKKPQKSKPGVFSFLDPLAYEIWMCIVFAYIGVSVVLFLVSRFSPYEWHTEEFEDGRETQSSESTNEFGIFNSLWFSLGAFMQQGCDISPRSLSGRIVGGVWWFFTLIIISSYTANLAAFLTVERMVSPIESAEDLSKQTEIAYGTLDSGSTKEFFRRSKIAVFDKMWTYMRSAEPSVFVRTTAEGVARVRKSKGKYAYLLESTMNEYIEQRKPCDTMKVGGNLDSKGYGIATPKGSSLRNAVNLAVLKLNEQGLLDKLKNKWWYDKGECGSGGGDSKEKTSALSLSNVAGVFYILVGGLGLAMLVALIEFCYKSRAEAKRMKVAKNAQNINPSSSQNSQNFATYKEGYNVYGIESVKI
Kappa-type opioid receptor, sequence (P41145 whole entry): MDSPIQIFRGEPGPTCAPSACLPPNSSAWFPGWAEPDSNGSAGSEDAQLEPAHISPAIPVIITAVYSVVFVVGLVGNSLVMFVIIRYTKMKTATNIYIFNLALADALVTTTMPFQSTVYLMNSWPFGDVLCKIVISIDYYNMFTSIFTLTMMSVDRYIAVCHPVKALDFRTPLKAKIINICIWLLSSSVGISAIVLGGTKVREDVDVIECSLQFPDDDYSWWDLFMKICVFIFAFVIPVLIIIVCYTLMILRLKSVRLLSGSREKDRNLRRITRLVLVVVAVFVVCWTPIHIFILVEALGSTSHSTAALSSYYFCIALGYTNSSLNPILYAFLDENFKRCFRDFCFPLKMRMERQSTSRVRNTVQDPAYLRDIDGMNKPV
Gamma-aminobutyric acid receptor subunit rho-1 (Homo sapiens), sequence (P24046 whole entry): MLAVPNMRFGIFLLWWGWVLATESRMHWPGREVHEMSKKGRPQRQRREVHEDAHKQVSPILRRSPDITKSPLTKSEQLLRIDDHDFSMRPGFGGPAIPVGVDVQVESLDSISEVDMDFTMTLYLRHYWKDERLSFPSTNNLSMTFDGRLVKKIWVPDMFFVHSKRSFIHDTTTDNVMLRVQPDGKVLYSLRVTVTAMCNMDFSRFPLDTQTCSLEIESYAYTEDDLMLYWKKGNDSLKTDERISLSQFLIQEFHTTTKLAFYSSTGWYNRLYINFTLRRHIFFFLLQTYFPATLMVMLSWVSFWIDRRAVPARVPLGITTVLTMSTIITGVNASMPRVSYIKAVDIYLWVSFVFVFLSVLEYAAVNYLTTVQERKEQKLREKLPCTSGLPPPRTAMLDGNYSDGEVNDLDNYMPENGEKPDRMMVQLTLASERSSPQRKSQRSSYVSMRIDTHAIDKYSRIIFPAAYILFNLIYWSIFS
5-hydroxytryptamine receptor 1E, sequence (P28566 whole entry): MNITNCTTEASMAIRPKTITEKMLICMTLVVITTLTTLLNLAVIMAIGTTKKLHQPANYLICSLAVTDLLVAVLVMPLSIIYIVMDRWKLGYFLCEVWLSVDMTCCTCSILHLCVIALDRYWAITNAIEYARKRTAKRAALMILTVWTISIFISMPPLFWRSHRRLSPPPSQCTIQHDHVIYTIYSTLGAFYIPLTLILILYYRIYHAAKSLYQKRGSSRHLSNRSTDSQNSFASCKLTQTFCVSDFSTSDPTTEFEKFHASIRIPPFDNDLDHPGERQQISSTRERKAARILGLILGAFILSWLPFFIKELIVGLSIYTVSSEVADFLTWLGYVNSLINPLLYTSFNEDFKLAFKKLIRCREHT
Histamine H2 receptor, sequence (P25021 whole entry): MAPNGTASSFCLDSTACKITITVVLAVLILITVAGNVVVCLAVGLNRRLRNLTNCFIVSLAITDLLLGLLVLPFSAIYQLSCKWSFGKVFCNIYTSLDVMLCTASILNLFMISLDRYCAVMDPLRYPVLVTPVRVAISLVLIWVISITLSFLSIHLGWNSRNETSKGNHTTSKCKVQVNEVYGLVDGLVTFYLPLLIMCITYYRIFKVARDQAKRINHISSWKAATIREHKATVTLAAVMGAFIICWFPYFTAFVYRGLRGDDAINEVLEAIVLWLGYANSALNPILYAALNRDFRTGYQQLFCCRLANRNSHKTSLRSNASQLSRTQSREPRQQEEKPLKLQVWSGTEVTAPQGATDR

For orientation: pKi means the negative decadic logarithm of the Ki, by convention in mol/L. High values mean a small Ki, low ones a large Ki. As for `O=C(O)/C=C/C(=O)N1N=C(c2c(-c3ccc(Br)cc3)c3ccccc3[nH]c2=O)CC1c1ccc(Cl)cc1` (racemic), the inhibition entry in data set [1], in [12] and in data set [16] was “inactive” each time. In addition, the residual activity in data set [2] came out at 4.8%; in data set [3], 96%; in data set [4], 97%; in data set [7], 3.1%; in data set [9], 98%; in data set [11], 4.9%. In addition, the residual activity in data set [13] amounted to 72%; in [15], 100%; in [18], 96%; in [19] it was 14%. Besides, the Ratio IC50 in data set [5] was 23; in data set [14], 63. Further, the Stability result in data set [6] and in [8] was “Stable” each time. In addition, the pKi in [10] and in data set [17] was < 5.00 throughout.
As usually defined, the solubility (kinetic) is solubility judged after dilution from a stock solution rather than from solid. In general, Papp refers to a coefficient for how fast a substance crosses the barrier. As for `O=C(O)CCC(=O)N1N=C(c2c(-c3ccc(Cl)cc3)c3ccccc3[nH]c2=O)CC1c1ccc(Cl)cc1` (racemic), the Drug recovery is 73% in data set [20] and 76% in [22]. The Stability in data set [21] is listed as 86%; in data set [6] it was “Stable”; in data set [8], “Stable”; in data set [23], 115%. Moreover, the residual activity in data set [3] was 98%; in data set [4], 99%; in [9], 79%; in data set [13], 67%; in data set [15], 99%; in data set [18], 97%. Moreover, the residual activity in [19] was determined as 14%. In addition, the figures for the Ratio IC50 in [5] and in data set [14] were 48 and 50, respectively. In addition, the kinetic solubility in data set [24] is > 80 µM. For the same compound, in data set [25], the apparent permeability coefficient (Papp) turned out to be 4.7 nm/s. Also, the CLint in data set [26] is < 20 µL/min/mg. Besides, in data set [27], the t1/2 was > 1 h. The negative-log Ki (pKi) in data set [17] and in data set [28] was < 5.00 throughout.
